In ChEMBL document CHEMBL1123045, “Synthesis of high specific activity [75Br]- and [77Br]bromperidol and tissue distribution studies in the rat” (J Med Chem, 1985):

Legend:
[1] = system: Rattus norvegicus; experiment: Distribution in rat lungs 8 hr after intravenous administration, injected dose/gm; format: ADME, organism-based, Lung; conditions: in vivo
Procedure, shortened: (§1)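 Female Sprague-Dawley rats (300-320 g) under light ether anesthesia received a single injection of [77Br]-labeled tracer (50-100 µCi in 0.1 mL 0.9% NaCl, pH 3) into the femoral vein. Groups of five were decapitated at set times after a cardiac-puncture blood sample. Organs were dissected, blotted and weighed, and counted in a NaI(Tl) well γ-counter. Values are %ID/g against an injectate standard, mean ± SD (n=5).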

[2] = system: Rattus norvegicus; experiment: Distribution in rat intestine 30 min after intravenous administration, injected dose/gm; format: ADME, organism-based; conditions: in vivo, 0.5 h
Procedure, shortened: (§2)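 [77Br]Bromperidol at high specific activity (50-100 µCi in 0.1 mL 0.9% NaCl, pH 3) given into the femoral vein of 300-320-g female Sprague-Dawley rats under light ether anesthesia. At each time point, groups of five were decapitated after cardiac-puncture blood sampling. Organs were dissected, blotted, weighed and gamma-counted against an injectate standard. Values are % injected dose/g, mean ± SD, n=5.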

[3] = system: Rattus norvegicus; experiment: Distribution in rat kidney, 6 hr after intravenous administration, injected dose/gm; format: ADME, organism-based; conditions: in vivo; procedure, shortened: as §2
[4] = system: Rattus norvegicus; experiment: Distribution in rat skin 30 min after intravenous administration, injected dose/gm; format: ADME, organism-based; conditions: in vivo, 0.5 h; procedure, shortened: as §1
[5] = system: Rattus norvegicus; experiment: Distribution in rat muscle 1 hr after intravenous administration, injected dose/gm; format: ADME, organism-based, Muscle tissue; conditions: in vivo; procedure, shortened: as §1
[6] = system: Rattus norvegicus; experiment: Distribution in rat skin 15 min after intravenous administration, injected dose/gm; format: ADME, organism-based; conditions: in vivo, 0.25 h; procedure, shortened: as §1
[7] = system: Rattus norvegicus; experiment: Distribution in rat intestine 15 min after intravenous administration, injected dose/gm; format: ADME, organism-based; conditions: in vivo, 0.25 h; procedure, shortened: as §2
[8] = system: Rattus norvegicus; experiment: Distribution in rat muscle 5 min after intravenous administration, injected dose/gm; format: ADME, organism-based, Muscle tissue; conditions: in vivo; procedure, shortened: as §1
[9] = system: Rattus norvegicus; experiment: Distribution in rat kidney, 15 min after intravenous administration, injected dose/gm; format: ADME, organism-based; conditions: in vivo, 0.25 h; procedure, shortened: as §2
[10] = system: Rattus norvegicus; experiment: Distribution in rat lungs 1 hr after intravenous administration, injected dose/gm; format: ADME, organism-based, Lung; conditions: in vivo; procedure, shortened: as §1
[11] = system: Rattus norvegicus; experiment: Distribution in rat heart 15 min after intravenous administration, injected dose/gm; format: ADME, organism-based; conditions: in vivo, 0.25 h; procedure, shortened: as §2
[12] = system: Rattus norvegicus; experiment: Distribution in rat fat 5 min after intravenous administration, injected dose/gm; format: ADME, organism-based, Adipose tissue; conditions: in vivo; procedure, shortened: as §2
[13] = system: Rattus norvegicus; experiment: Distribution in rat uterus 30 min after intravenous administration, injected dose/gm; format: ADME, organism-based; conditions: in vivo, 0.5 h; procedure, shortened: as §1
[14] = system: Rattus norvegicus; experiment: Distribution in rat skin 8 hr after intravenous administration, injected dose/gm; format: ADME, organism-based; conditions: in vivo; procedure, shortened: as §1
[15] = system: Rattus norvegicus; experiment: Distribution in rat muscle 8 hr after intravenous administration, injected dose/gm; format: ADME, organism-based, Muscle tissue; conditions: in vivo; procedure, shortened: as §1
[16] = system: Rattus norvegicus; experiment: Distribution in rat spleen 8 hr after intravenous administration, injected dose/gm; format: ADME, organism-based; conditions: in vivo; procedure, shortened: as §1
[17] = system: Rattus norvegicus; experiment: Distribution in brain of rat, 1 hr after intravenous administered, injected dose/gm; format: ADME, organism-based; conditions: in vivo; procedure, shortened: as §2
[18] = system: Rattus norvegicus; experiment: Distribution in rat liver 4 hr after intravenous administration, injected dose/gm; format: ADME, organism-based; conditions: in vivo; procedure, shortened: as §1
[19] = system: Rattus norvegicus; experiment: Distribution in rat lungs 5 min after intravenous administration, injected dose/gm; format: ADME, organism-based, Lung; conditions: in vivo; procedure, shortened: as §1
[20] = system: Rattus norvegicus; experiment: Distribution in rat fat 30 min after intravenous administration, injected dose/gm; format: ADME, organism-based, Adipose tissue; conditions: in vivo, 0.5 h; procedure, shortened: as §2
[21] = system: Rattus norvegicus; experiment: Distribution in rat heart 2 hr after intravenous administration, injected dose/gm; format: ADME, organism-based; conditions: in vivo; procedure, shortened: as §2
[22] = system: Rattus norvegicus; experiment: Distribution in rat skin 5 min after intravenous administration, injected dose/gm; format: ADME, organism-based; conditions: in vivo; procedure, shortened: as §1
[23] = system: Rattus norvegicus; experiment: Distribution in rat heart 30 min after intravenous administration, injected dose/gm; format: ADME, organism-based; conditions: in vivo, 0.5 h; procedure, shortened: as §2
[24] = system: Rattus norvegicus; experiment: Distribution in rat pancreas 1 hr after intravenous administration, injected dose/gm; format: ADME, organism-based; conditions: in vivo; procedure, shortened: as §1
[25] = system: Rattus norvegicus; experiment: Distribution in rat liver 6 hr after intravenous administration, injected dose/gm; format: ADME, organism-based; conditions: in vivo; procedure, shortened: as §1

O=C(CCCN1CCC(O)(c2ccc(Br)cc2)CC1)c1ccc(F)cc1 [BROMPERIDOL]
Distribution [1]: 1.14% | Distribution [2]: 0.83% | Distribution [3]: 1.93% | Distribution [4]: 0.2% | Distribution [5]: 0.18% | Distribution [6]: 0.19% | Distribution [7]: 0.91% | Distribution [8]: 0.32% | Distribution [9]: 4.69% | Distribution [10]: 4.19% | Distribution [11]: 1.37% | Distribution [12]: 0.05% | Distribution [13]: 3% | Distribution [14]: 0.14% | Distribution [15]: 0.1% | Distribution [16]: 1.86% | Distribution [17]: 2.48% | Distribution [18]: 4.08% | Distribution [19]: 13.6% | Distribution [20]: 0.2% | Distribution [21]: 0.46% | Distribution [22]: 0.15% | Distribution [23]: 1.07% | Distribution [24]: 4.23% | Distribution [25]: 4.16%
